The species entered for data set [1] is Mus musculus. As to the kind of experiment: Distribution of compound in mice brain was measured after 24 hr r. The settings on record: in vivo.
Data set [2] is filed under the species Mus musculus. As to the kind of experiment: Distribution of compound in mice brain was measured after 2 hr. The settings on record: in vivo.
The species named for data set [3] is Mus musculus. As to the kind of experiment: Distribution of compound in mice brain was measured after 3 hr. The settings on record: in vivo.
Data set [4] is filed under the species Mus musculus. As to the kind of experiment: Distribution of compound in mice brain was measured after 6 hr. The settings on record: in vivo.
The species entered for data set [5] is Mus musculus. As to the kind of experiment: Distribution of compound in mice liver was measured after 1 hr. It counts as ADME, organism-based. The settings on record: in vivo. An outline of the steps: (§1)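 Female BDF/1 mice dosed by tail-vein injection at 25 mg/kg in 5% Tween 80 containing 5% ethanol; killed 1, 2, 3, 6 and 24 h later. Liver homogenized in 50% methanol and pyridinium salt quantified by C-18 reverse-phase HPLC (linear gradient 50–70% acetonitrile). Three mice per time point; values in µg/g wet tissue.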

Data set [6] is filed under the species Mus musculus. As to the kind of experiment: Distribution of compound in mice liver was measured after 24 hr; b=Undetected. Type of data set: ADME, organism-based. The settings on record: in vivo. An outline of the steps:
as §1

For data set [7], the species on record is Mus musculus. As to the kind of experiment: Distribution of compound in mice liver was measured after 2 hr. It counts as ADME, organism-based. The settings on record: in vivo. An outline of the steps: as §1
For data set [8], the species on record is Mus musculus. As to the kind of experiment: Distribution of compound in mice liver was measured after 3 hr. Type of data set: ADME, organism-based. The settings on record: in vivo. The gist of the method: as §1
For data set [9], the species on record is Mus musculus. As to the kind of experiment: Distribution of compound in mice liver was measured after 6 hr. The settings on record: in vivo. Type of data set: ADME, organism-based. The gist of the method: as §1
The species named for data set [10] is Mus musculus. As to the kind of experiment: Distribution of compound in mice brain was measured after 1 hr. The settings on record: in vivo.
For data set [11], the species on record is Homo sapiens. As to the kind of experiment: In vitro oxidation of compound to its pyridinium salt (3) in presence of human plasma. Type of data set: ADME. An outline of the steps:
(§2)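 Dihydropyridine ester at 5 × 10^-5 M kept at 37 °C in a UV cuvette. Media were human plasma diluted 1:1 with 50 mM phosphate buffer pH 7.4, mouse liver homogenate (20 mg/mL) or mouse brain homogenate (40 mg/mL) in the same buffer. Loss of the 360 nm dihydronicotinate absorbance was followed. Rate constant came from the slope of log disappearance.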

The species entered for data set [12] is Mus musculus. As to the kind of experiment: In vitro oxidation of compound to its pyridinium salt (3) in presence of mouse brain homogenate. It counts as ADME. An outline of the steps: as §2
The species entered for data set [13] is Mus musculus. As to the kind of experiment: In vitro oxidation of compound to its pyridinium salt (3) in presence of mouse liver homogenate. Type of data set: ADME. The gist of the method:
as §2

Data set [14] in a line: Half-life of compound in presence of human plasma. Type of data set: ADME. An outline of the steps:
as §2

Data set [15] is described as follows: Half-life of compound in presence of hydrogen peroxide. Type of data set: ADME.
A short description of data set [16]: Half-life of compound in presence of mouse brain homogenate. It counts as ADME. The gist of the method:
as §2

Data set [17] is described as follows: Half-life of compound in presence of mouse liver homogenate. Type of data set: ADME. An outline of the steps: as §2
A short description of data set [18]: In vitro oxidation of compound to its pyridinium salt (3) in presence of hydrogen peroxide. Type of data set: ADME.

We go through four compounds from ChEMBL document CHEMBL1124421, “A dihydropyridine carrier system for sustained delivery of 2',3'-dideoxynucleosides to the brain” (J Med Chem, 1989).

Consider `Cc1cn(C2C=CC(COC(=O)c3ccc[n+](C)c3)O2)c(=O)[nH]c1=O.[I-]` (stereo not drawn), for which the Concentration in data set [1] is recorded as 3 ug (g of wet tissue)-1; in [2], 4.9 ug (g of wet tissue)-1; in data set [3] it was 5.3 ug (g of wet tissue)-1; in [4], 5.1 ug (g of wet tissue)-1; in data set [5], 3.3 ug (g of wet tissue)-1; in data set [6], “Undetected”. The Concentration in data set [7] is recorded as 2.5 ug (g of wet tissue)-1; in data set [8], 2 ug (g of wet tissue)-1; in data set [9] it was 1.3 ug (g of wet tissue)-1; in data set [10], 4.7 ug (g of wet tissue)-1.
For the compound `Cc1cn([C@H]2C=C[C@@H](CO)O2)c(=O)[nH]c1=O` [STAVUDINE], the Concentration in [1] is recorded as 1.2 ug (g of wet tissue)-1; in data set [2], 2.5 ug (g of wet tissue)-1; in data set [3] it was 2.6 ug (g of wet tissue)-1; in [4], 2.3 ug (g of wet tissue)-1; in data set [10] it was 2.7 ug (g of wet tissue)-1.
A word on the half-life: it is how long it takes for the measured level to halve. On to `Cc1cn(C2C=CC(COC(=O)C3=CN(C)C=CC3)O2)c(=O)[nH]c1=O` (stereo not drawn), for which the K in data set [11] came out at 0.0000354 s⁻¹; in data set [12] it was 0.0000885 s⁻¹; in data set [13], 0.000092 s⁻¹; in [18], 0.00055 s⁻¹. Besides, the half-life in data set [14] came out at 5.42 h; in data set [15], 0.35 h; in data set [16] it was 2.17 h; in data set [17] it was 2.08 h.
For `C[n+]1cccc(C(=O)[O-])c1` [TRIGONELLINE], the Concentration is 0.9 ug (g of wet tissue)-1 in data set [1]; 2.1 ug (g of wet tissue)-1 in data set [2]; 2.4 ug (g of wet tissue)-1 in data set [3]; 1.9 ug (g of wet tissue)-1 in [4]; 2.2 ug (g of wet tissue)-1 in data set [10].
